Laboratory results reported in ChEMBL document CHEMBL4392827, “Tryptamine derivatives disarm colistin resistance in polymyxin-resistant gram-negative bacteria” (Bioorg Med Chem, 2019).

Legend:
Acinetobacter baumannii [1] = assay: Toxicity in Acinetobacter baumannii ATCC 17978 expressing mcr1 gene after 18 hrs by broth microdilution assay; assay type: organism-based
Method in brief: (§1)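 Single-agent MIC per CLSI broth microdilution. Cells from a 4–6 h culture in cation-adjusted Mueller-Hinton broth adjusted to 5 ×10^5 CFU/mL. Compound (DMSO stock) added to 200 μM top concentration and twofold serially diluted six times, with an untreated control row. Plates sealed and incubated stationary at 37°C for 18 h before MIC read.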

Acinetobacter baumannii [2] = assay: Potentiation of colistin-induced antimicrobial activity against colistin-sensitive Acinetobacter baumannii 5075 assessed as fold reduction in colistin MIC at 60 uM after 18 hrs by broth microdilution assay; assay type: functional
Method in brief: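 Bacteria grown 4–6 h in cation-adjusted Mueller-Hinton broth and diluted to 5 ×10^5 CFU/mL. Adjuvant from DMSO stock held at fixed 60 μM while colistin is twofold serially diluted in the same adjuvant-dosed broth. Plates sealed and kept stationary at 37°C for 18 h. Colistin MIC read and fold reduction taken relative to colistin alone.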

Klebsiella pneumoniae [3] = assay: Potentiation of colistin-induced antimicrobial activity against colistin-resistant Klebsiella pneumoniae isolate C3 assessed as fold reduction in colistin MIC at 60 uM incubated for 2 to 24 hrs under shaking condition in presence of 0.001% triton X-100 by broth microdilution assay; assay type: functional
Acinetobacter baumannii [4] = assay: Potentiation of colistin-induced antimicrobial activity against colistin-resistant Acinetobacter baumannii isolate 3942 assessed as fold reduction in colistin MIC at 30 uM after 18 hrs by broth microdilution assay; assay type: functional
Method in brief: (§2)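 CLSI-adapted broth microdilution. Bacteria were grown 4–6 h in cation-adjusted Mueller-Hinton broth and subcultured to 5 ×10^5 CFU/mL. The subculture was dosed with adjuvant from DMSO stock at a constant final concentration, then colistin was added and serially diluted across wells. Plates were incubated stationary at 37°C for 18 h and the MIC recorded. Fold reduction is relative to the colistin MIC without adjuvant.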

Klebsiella pneumoniae [5] = assay: Potentiation of colistin-induced antimicrobial activity against colistin-resistant Klebsiella pneumoniae isolate C3 assessed as fold reduction in colistin MIC at 30 uM after 18 hrs by broth microdilution assay; assay type: functional; method in brief: as §2
Klebsiella pneumoniae [6] = assay: Potentiation of colistin-induced antimicrobial activity against colistin-resistant Klebsiella pneumoniae isolate C3 assessed as fold reduction in colistin MIC at 40 uM after 18 hrs by broth microdilution assay; assay type: functional; method in brief: as §2
Klebsiella pneumoniae [7] = assay: Potentiation of colistin-induced antimicrobial activity against colistin-resistant Klebsiella pneumoniae isolate C3 assessed as fold reduction in colistin MIC at 15 uM after 18 hrs by broth microdilution assay; assay type: functional; method in brief: as §2
Klebsiella pneumoniae [8] = assay: Induction of membrane permeabilization in colistin-resistant Klebsiella pneumoniae isolate C3 at 60 uM measured after 1 hr by SYTO-9/propidium iodide staining based fluorescence assay relative to control; assay type: functional
Method in brief: (§3)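 Cells were grown overnight in CAMHB at 37°C, diluted 1:10 and grown 4 h more to an OD600 of ~0.3. They were pelleted, washed with sterile water and resuspended at 1/10 volume in water containing compound. After 1 h at 37°C with shaking, cells were washed and stained with SYTO-9/propidium iodide (1:1, 3 μL/mL) for 15 min at RT. Emission was read at 530 and 645 nm (excitation 485 nm), and the green/red ratio was expressed as % of the untreated control.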

Acinetobacter baumannii [9] = assay: Potentiation of colistin-induced antimicrobial activity against colistin-resistant Acinetobacter baumannii ATCC 17978 expressing mcr1 gene assessed as fold reduction in colistin MIC at 60 uM after 18 hrs by broth microdilution assay; assay type: functional
Method in brief: (§4)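 Checkerboard-style resensitization following adapted CLSI broth microdilution. Bacteria were grown 4–6 h in CAMHB and subcultured to 5×10^5 CFU/mL. Adjuvant was added from DMSO stock and held constant while colistin was serially diluted in the dosed subculture. Plates were incubated stationary at 37°C for 18 h, then MICs were read. Fold reduction was taken relative to the colistin MIC without adjuvant.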

Klebsiella pneumoniae [10] = assay: Potentiation of colistin-induced antimicrobial activity against colistin-resistant Klebsiella pneumoniae isolate C3 assessed as fold reduction in colistin MIC at 30 uM incubated for 2 to 24 hrs under shaking condition in presence of 0.001% triton X-100 by broth microdilution assay; assay type: functional
Acinetobacter baumannii [11] = assay: Toxicity in Acinetobacter baumannii 4106 after 18 hrs by broth microdilution assay; assay type: organism-based; details: in vitro; method in brief: as §1
Acinetobacter baumannii [12] = assay: Induction of membrane permeabilization in colistin-resistant Acinetobacter baumannii isolate 3942 at 60 uM measured after 1 hr by SYTO-9/propidium iodide staining based fluorescence assay relative to control; assay type: functional; method in brief: as §3
Klebsiella pneumoniae [13] = assay: Potentiation of colistin-induced antimicrobial activity against colistin-resistant Klebsiella pneumoniae isolate C3 assessed as fold reduction in colistin MIC at 10 uM after 18 hrs by broth microdilution assay; assay type: functional; method in brief: as §2
Acinetobacter baumannii [14] = assay: Potentiation of colistin-induced antimicrobial activity against colistin-resistant Acinetobacter baumannii 4106 assessed as fold reduction in colistin MIC at 60 uM after 18 hrs by broth microdilution assay; assay type: functional; method in brief: as §4
Acinetobacter baumannii [15] = assay: Potentiation of colistin-induced antimicrobial activity against colistin-resistant Acinetobacter baumannii isolate 3942 assessed as fold reduction in colistin MIC at 60 uM after 18 hrs by broth microdilution assay; assay type: functional; method in brief: as §4

Structure (SMILES): O=C(NCc1c[nH]c2ccccc12)c1cc(Br)c(Br)[nH]1
- MIC (Acinetobacter baumannii [1]): > 200 µM
- fold change (FC) (Acinetobacter baumannii [2]): 4
- fold change (FC) (Klebsiella pneumoniae [3]): 2048
- fold change (FC) (Acinetobacter baumannii [4]): 128
- fold change (FC) (Klebsiella pneumoniae [5]): 128
- fold change (FC) (Klebsiella pneumoniae [6]): 256
- fold change (FC) (Klebsiella pneumoniae [7]): 64
- fold change (FC) (Klebsiella pneumoniae [8]): 1.5
- fold change (FC) (Acinetobacter baumannii [9]): 32
- fold change (FC) (Klebsiella pneumoniae [10]): 512
- MIC (Acinetobacter baumannii [11]): > 200 µM
- fold change (FC) (Acinetobacter baumannii [12]): 1.9
- fold change (FC) (Klebsiella pneumoniae [13]): 32
- fold change (FC) (Acinetobacter baumannii [14]): 2048
- fold change (FC) (Acinetobacter baumannii [15]): 2048
